Assay results pooled from the literature.
Compare with care: the assays were run in different laboratories.
BCL2: Apoptosis regulator Bcl-2 (BCL2, Homo sapiens, UniProt P10415)
Enoyl-[acyl-carrier-protein] reductase [NADPH] FabI: Enoyl-[acyl-carrier-protein] reductase [NADPH] FabI (Staphylococcus aureus, UniProt Q6GI75)
CYP1A1: Cytochrome P450 1A1 (CYP1A1, Homo sapiens, UniProt P04798)
FOLH1: Glutamate carboxypeptidase 2 (FOLH1, Homo sapiens, UniProt Q04609)

With `CC[C@H](C)[C@H](NC(=O)[C@H](CCC(=O)O)NC(=O)[C@H](CC(=O)O)NC(=O)CNC(=O)[C@H](CC(C)C)NC(=O)[C@H](CCCNC(=N)N)NC(=O)[C@H](CCC(N)=O)NC(=O)[C@H](CC(C)C)NC(=O)[C@H](CO)NC(=O)[C@H](CCC(N)=O)NC(=O)[C@@H](NC(=O)[C@H](CC(C)C)NC(=O)[C@H](Cc1c[nH]c2ccccc12)NC(=O)[C@@H](NC(=O)[C@H](CCC(=O)O)NC(=O)[C@@H]1CCCN1C(=O)[C@H](CCCNC(=N)N)NC(C)=O)[C@@H](C)CC)[C@@H](C)O)C(=O)N[C@@H](CC(N)=O)C(=O)N[C@@H](C)C(=O)N[C@@H](Cc1ccc(O)cc1)C(=O)N[C@@H](Cc1ccc(O)cc1)C(=O)N[C@@H](C)C(=O)N[C@@H](CCCNC(=N)N)C(N)=O` the Ki was roughly 2700 nM (BCL2; ligand displacement, FP).
The Ki of `CCc1cc(O)c(Oc2ccccc2)cc1F` is reported as 0.09 nM (Enoyl-[acyl-carrier-protein] reductase [NADPH] FabI; enzyme activity, inhibitor).
The Ki of `COc1cc(O)c(CC=C(C)C)c2c1C(=O)CC(c1ccc(O)cc1)O2` (stereo not drawn) is reported as 1600 nM (CYP1A1; enzyme activity, inhibitor, fluorescence; 15 min, pH 7.4).
`CC[C@H](C)[C@H](NC(=O)[C@H](CCCCN)NC(=O)[C@H](CCCNC(=N)N)NC(=O)[C@H](CC(C)C)NC(=O)[C@H](CCC(N)=O)NC(=O)[C@H](C)NC(=O)[C@H](C)NC(=O)[C@H](Cc1ccccc1)NC(=O)[C@H](CCC(=O)O)NC(=O)[C@@H]1CCCN1C(=O)[C@@H]1CCCN1C(=O)[C@H](CC(C)C)NC(=O)[C@H](CCC(=O)O)NC(=O)[C@H](C)NC(C)=O)C(=O)NCC(=O)N[C@@H](CC(=O)O)C(=O)N[C@@H](CCCCN)C(=O)N[C@H](C(=O)N[C@@H](Cc1ccc(O)cc1)C(=O)N[C@@H](CS)C(N)=O)C(C)C` has a Ki of roughly 14000 nM (Bcl-2-like protein 2 (BCL2L2, Homo sapiens, UniProt Q92843); ligand displacement, FP).
With `N#Cc1cc(Br)ccc1Oc1ccc(Cl)cc1O` the Ki was 0.17 nM (Enoyl-[acyl-carrier-protein] reductase [NADPH] FabI; enzyme activity, inhibitor).
`CC[C@H](C)[C@H](NC(=O)[C@H](CCC(=O)O)NC(=O)[C@H](CC(=O)O)NC(=O)CNC(=O)[C@H](CC(C)C)NC(=O)[C@H](CCCNC(=N)N)NC(=O)[C@H](CCCNC(=N)N)NC(=O)[C@H](CC(C)C)NC(=O)CNC(=O)[C@H](CCC(N)=O)NC(=O)[C@@H](NC(=O)[C@H](CCSC)NC(=O)[C@H](Cc1c[nH]c2ccccc12)NC(=O)[C@@H](NC(=O)[C@H](CCC(=O)O)NC(=O)[C@@H]1CCCN1C(=O)[C@H](CCCNC(=N)N)NC(C)=O)[C@@H](C)CC)[C@@H](C)O)C(=O)N[C@@H](CC(N)=O)C(=O)N[C@@H](C)C(=O)N[C@@H](Cc1ccc(O)cc1)C(=O)N[C@@H](Cc1ccc(O)cc1)C(=O)N[C@@H](C)C(=O)N[C@@H](CCCNC(=N)N)C(N)=O` has a Ki of roughly 2900 nM (BCL2; ligand displacement, FP).
`C#Cc1cccc(-c2cc(=O)c3ccccc3o2)c1` gave a Ki of 41 nM (CYP1A1; enzyme activity, inhibitor, fluorescence; 6 min, pH 7.6).
For `O=C(O)CCC(NC(=O)NC(CCCCNC(=O)CCCCCCC(=O)NCCCCC(NC(=O)C(Cc1ccccc1)NC(=O)C(Cc1ccccc1)NC(=O)CN1CCN(CC(=O)O)CCN(CC(=O)O)CCN(CC(=O)O)CC1)C(=O)O)C(=O)O)C(=O)O` (stereo not drawn), the Ki was 1.23 nM (FOLH1; enzyme activity, inhibitor, fluorescence).
With `NCCCC[C@H](NC(=O)[C@@H]1CCCN1C(=O)[C@@H]1CSSC[C@H](N)C(=O)N[C@@H](Cc2ccc(O)cc2)C(=O)N[C@@H](Cc2ccccc2)C(=O)N[C@@H](CCC(N)=O)C(=O)N[C@@H](CC(N)=O)C(=O)N1)C(=O)NCC(N)=O` the Ki was 1.8 nM (Vasopressin V1a receptor (AVPR1A, Homo sapiens, UniProt P37288); ligand displacement, radioligand; cell membranes).
`C#Cc1ccc2c(=O)cc(-c3ccccc3)oc2c1` gave a Ki of 24 nM (CYP1A1; enzyme activity, inhibitor, fluorescence; 6 min, pH 7.6).
`CC[C@H](NC(=O)[C@H](CS(=O)(=O)CC1CC1)N[C@@H](c1ccc(F)cc1)C(F)(F)F)C(=O)C(=O)NC1CC1` has a Ki of 0.04 nM (Cathepsin S (Ctss, Mus musculus, UniProt O70370); enzyme activity, inhibitor).
With `O=C(O)CCC(NC(=O)NC(CCCCNC(=O)CCCCCCC(=O)NC(CCCCNC(=O)CN1CCN(CC(=O)O)CCN(CC(=O)O)CCN(CC(=O)O)CC1)C(=O)OCc1ccccc1)C(=O)O)C(=O)O` (stereo not drawn) the Ki was 2.9 nM (FOLH1; enzyme activity, inhibitor, fluorescence).
